Data: ChEMBL document CHEMBL3861950, “Design, synthesis and evaluation of novel 19F magnetic resonance sensitive protein tyrosine phosphatase inhibitors” (Medchemcomm, 2016)

Columns and labels:
[1] = molecular target: Tyrosine-protein phosphatase non-receptor type 13 (Homo sapiens, UniProt Q12923); test: Inhibition of recombinant FAP1 (unknown origin) using pNPP as substrate by spectrophotometric method
In short: (§1)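 Recombinant PTP prepared in-house, assayed with pNPP substrate in 50 mM 3,3-dimethylglutarate buffer pH 7.0 containing 1 mM EDTA and 150 mM NaCl at 25 °C, in 96-well format. p-Nitrophenol product was quantified by absorbance at 405 nm. Non-enzymatic pNPP hydrolysis was corrected using a no-enzyme control.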

[2] = molecular target: T1, Tyrosine-protein phosphatase non-receptor type 1 (Homo sapiens, UniProt P18031); test: Inhibition of recombinant PTP1B (unknown origin) using pNPP as substrate by spectrophotometric method; in short: as §1
T1 sequence (P18031 whole entry): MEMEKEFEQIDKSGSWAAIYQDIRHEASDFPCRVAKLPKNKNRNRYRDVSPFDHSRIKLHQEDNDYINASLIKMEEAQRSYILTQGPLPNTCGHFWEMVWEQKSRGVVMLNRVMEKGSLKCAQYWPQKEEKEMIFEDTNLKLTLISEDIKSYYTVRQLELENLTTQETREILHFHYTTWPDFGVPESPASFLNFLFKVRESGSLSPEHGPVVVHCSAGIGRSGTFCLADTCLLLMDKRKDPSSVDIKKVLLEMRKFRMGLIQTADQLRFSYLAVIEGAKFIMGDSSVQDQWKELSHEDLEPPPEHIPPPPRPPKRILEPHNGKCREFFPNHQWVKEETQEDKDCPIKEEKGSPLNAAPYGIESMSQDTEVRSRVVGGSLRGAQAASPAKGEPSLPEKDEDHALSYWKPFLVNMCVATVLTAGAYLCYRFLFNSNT

[3] = molecular target: T2, Receptor-type tyrosine-protein phosphatase C (Homo sapiens, UniProt P08575); test: Inhibition of recombinant CD45 (unknown origin) using pNPP as substrate by spectrophotometric method; in short: as §1
T2 sequence (P08575 whole entry): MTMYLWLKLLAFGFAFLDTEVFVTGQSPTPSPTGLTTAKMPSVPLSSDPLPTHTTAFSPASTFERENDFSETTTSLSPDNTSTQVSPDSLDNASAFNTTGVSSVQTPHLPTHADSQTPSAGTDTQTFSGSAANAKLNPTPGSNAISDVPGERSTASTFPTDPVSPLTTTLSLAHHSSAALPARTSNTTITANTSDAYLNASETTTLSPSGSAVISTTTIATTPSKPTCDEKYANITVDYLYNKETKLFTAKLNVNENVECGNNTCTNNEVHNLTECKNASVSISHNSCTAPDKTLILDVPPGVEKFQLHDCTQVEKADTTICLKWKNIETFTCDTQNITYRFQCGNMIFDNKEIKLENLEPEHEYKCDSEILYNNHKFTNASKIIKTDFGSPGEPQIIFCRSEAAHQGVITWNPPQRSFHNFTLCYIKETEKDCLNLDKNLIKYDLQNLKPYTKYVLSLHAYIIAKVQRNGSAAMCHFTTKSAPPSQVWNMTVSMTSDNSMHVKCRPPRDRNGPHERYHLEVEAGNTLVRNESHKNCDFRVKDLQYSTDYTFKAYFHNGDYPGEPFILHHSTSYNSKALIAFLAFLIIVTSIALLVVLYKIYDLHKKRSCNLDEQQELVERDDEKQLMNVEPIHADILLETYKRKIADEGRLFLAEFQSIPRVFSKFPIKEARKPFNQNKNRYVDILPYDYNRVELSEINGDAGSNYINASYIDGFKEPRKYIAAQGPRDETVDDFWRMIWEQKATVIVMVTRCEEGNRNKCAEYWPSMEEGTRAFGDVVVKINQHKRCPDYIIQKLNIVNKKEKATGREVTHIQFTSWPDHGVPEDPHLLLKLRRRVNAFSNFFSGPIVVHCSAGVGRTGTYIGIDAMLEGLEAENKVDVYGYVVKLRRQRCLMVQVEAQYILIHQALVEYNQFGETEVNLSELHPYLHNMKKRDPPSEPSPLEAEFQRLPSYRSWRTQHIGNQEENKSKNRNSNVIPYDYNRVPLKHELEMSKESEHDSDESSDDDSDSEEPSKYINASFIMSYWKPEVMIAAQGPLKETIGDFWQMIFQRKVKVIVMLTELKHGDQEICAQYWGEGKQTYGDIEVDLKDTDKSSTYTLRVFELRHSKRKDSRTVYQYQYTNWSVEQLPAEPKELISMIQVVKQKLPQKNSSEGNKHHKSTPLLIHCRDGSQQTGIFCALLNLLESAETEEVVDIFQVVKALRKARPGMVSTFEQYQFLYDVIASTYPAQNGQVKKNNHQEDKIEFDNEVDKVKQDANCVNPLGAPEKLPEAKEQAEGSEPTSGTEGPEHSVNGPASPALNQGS

[4] = molecular target: T3, Tyrosine-protein phosphatase non-receptor type 11 (Homo sapiens, UniProt Q06124); test: Inhibition of recombinant SHP2 (unknown origin) using pNPP as substrate by spectrophotometric method; in short: as §1
T3 sequence (Q06124 whole entry): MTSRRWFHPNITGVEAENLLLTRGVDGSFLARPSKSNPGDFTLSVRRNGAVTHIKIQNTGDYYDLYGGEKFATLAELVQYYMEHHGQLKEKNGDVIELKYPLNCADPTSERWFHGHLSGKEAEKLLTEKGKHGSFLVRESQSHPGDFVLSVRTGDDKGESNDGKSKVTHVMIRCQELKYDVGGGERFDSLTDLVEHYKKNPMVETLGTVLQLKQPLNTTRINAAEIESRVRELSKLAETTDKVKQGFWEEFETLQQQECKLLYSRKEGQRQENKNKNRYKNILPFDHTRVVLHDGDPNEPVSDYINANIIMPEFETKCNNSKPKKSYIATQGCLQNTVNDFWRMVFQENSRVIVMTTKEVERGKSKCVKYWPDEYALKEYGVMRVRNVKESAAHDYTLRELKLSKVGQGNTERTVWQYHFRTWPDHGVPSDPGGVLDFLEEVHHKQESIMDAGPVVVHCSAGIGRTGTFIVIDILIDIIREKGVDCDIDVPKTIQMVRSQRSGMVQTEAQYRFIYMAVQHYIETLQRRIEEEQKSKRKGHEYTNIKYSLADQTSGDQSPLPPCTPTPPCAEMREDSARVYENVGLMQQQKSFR

[5] = Inhibition of recombinant Mycobacterium tuberculosis PTPB using pNPP as substrate by spectrophotometric method
In short: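 Recombinant enzyme made in-house. Substrate pNPP in 50 mM 3,3-dimethylglutarate buffer, pH 7.0, with 1 mM EDTA and 150 mM NaCl, at 25 °C, screened in 96-well format. p-Nitrophenol product read at 405 nm. Non-enzymatic pNPP hydrolysis was corrected using a control without enzyme.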

[6] = molecular target: T4, Tyrosine-protein phosphatase non-receptor type 22 (Homo sapiens, UniProt Q9Y2R2); test: Inhibition of recombinant LYP (unknown origin) using pNPP as substrate by spectrophotometric method; in short: as §1
T4 sequence (Q9Y2R2 whole entry): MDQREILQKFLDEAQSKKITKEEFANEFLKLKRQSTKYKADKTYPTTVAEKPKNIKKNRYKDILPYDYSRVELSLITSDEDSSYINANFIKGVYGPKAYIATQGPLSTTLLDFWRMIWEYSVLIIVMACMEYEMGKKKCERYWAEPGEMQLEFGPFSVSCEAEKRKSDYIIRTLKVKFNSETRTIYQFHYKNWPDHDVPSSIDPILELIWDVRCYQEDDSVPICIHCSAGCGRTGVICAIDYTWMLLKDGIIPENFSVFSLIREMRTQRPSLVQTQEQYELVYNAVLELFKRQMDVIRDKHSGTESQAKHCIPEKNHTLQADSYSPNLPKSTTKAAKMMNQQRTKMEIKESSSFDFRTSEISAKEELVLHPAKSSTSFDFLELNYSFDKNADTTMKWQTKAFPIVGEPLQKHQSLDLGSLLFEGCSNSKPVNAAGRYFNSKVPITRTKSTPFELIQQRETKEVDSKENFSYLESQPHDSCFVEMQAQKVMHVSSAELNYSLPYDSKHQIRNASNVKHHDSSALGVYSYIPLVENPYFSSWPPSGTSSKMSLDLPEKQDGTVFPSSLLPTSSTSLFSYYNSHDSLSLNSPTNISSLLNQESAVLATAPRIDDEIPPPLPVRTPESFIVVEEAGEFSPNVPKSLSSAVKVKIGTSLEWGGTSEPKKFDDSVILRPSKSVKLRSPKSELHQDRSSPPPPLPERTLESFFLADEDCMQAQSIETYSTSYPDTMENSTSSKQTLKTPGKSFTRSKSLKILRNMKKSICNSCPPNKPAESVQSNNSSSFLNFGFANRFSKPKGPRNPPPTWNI

Sequence of Tyrosine-protein phosphatase non-receptor type 13 (Q12923 whole entry): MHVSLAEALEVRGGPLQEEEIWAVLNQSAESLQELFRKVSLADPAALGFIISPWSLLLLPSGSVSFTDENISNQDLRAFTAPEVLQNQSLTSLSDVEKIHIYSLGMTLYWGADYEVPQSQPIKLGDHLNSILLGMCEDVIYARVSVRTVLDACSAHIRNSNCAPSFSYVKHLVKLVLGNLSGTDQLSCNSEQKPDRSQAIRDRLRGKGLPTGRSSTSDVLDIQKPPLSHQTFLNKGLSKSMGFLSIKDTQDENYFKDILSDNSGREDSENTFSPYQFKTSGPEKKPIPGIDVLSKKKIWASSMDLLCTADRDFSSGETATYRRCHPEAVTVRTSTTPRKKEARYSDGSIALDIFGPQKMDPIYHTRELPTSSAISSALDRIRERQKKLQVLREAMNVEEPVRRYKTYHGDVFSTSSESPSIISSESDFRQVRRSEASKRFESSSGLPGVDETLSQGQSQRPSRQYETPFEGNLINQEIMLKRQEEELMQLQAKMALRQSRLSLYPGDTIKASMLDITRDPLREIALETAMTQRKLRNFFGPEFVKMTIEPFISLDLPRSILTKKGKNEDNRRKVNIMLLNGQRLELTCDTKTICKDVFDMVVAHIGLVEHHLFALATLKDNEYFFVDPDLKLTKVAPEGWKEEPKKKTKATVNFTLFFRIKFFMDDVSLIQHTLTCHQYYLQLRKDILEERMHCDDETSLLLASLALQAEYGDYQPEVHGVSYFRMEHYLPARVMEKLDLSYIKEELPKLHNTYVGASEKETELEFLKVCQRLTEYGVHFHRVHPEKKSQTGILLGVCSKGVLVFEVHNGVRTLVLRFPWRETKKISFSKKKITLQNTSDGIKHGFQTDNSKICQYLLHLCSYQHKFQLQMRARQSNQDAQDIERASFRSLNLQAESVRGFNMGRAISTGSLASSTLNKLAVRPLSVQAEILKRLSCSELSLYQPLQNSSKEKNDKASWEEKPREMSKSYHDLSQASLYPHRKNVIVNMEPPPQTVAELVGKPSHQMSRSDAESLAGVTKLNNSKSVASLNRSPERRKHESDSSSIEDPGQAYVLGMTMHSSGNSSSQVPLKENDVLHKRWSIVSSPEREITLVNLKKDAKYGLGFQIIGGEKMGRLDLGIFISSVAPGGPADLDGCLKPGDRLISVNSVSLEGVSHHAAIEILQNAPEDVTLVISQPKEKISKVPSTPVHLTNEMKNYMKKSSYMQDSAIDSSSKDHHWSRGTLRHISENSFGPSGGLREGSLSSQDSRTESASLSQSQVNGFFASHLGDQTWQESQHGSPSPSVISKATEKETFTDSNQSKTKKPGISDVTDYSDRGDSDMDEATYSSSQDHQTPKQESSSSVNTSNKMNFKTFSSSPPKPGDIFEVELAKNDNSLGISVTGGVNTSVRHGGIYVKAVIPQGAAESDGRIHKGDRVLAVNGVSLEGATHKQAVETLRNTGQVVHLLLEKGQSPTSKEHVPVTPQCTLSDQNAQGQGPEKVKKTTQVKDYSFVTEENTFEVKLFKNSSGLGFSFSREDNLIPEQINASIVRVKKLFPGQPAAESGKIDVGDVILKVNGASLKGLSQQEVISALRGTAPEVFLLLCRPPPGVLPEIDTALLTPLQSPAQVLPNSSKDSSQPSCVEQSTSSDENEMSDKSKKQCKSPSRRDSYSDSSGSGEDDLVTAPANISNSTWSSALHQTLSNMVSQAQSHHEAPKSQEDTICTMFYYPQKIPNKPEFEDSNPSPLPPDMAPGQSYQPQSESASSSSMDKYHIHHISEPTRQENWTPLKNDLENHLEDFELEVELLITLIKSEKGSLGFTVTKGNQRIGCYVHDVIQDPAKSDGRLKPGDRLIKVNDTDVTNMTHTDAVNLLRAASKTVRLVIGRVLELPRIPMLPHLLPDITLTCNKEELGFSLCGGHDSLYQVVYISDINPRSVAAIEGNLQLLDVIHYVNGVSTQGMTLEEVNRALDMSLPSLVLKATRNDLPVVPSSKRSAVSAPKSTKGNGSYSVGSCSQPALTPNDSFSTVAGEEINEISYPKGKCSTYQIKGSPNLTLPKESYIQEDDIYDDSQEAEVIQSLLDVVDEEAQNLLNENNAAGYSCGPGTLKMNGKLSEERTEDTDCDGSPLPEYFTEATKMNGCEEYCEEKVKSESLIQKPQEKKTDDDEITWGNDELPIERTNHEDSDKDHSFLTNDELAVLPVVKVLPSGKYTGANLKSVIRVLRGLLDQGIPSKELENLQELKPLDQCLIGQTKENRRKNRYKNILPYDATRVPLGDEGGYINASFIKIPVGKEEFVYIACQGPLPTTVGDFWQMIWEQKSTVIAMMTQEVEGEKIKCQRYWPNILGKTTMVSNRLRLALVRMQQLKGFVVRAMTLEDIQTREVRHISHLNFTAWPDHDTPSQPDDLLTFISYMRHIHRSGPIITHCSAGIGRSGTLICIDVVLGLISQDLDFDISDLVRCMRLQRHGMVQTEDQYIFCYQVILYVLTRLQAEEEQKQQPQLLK

Compound | IC50 [1] | IC50 [2] | IC50 [3] | IC50 [4] | IC50 [5] | IC50 [6]
O=C(COc1ccc2cc(C(O)(C(F)(F)F)C(F)(F)F)c(O)cc2c1)NC12CC3CC(CC(C3)C1)C2 | 7.4 µM | 14.7 µM | 7.6 µM | 9 µM | > 20 µM | 10.1 µM
Oc1c(-c2ccccc2)cccc1C(O)(C(F)(F)F)C(F)(F)F | 449 µM | 422 µM | 157 µM | 136 µM | 148 µM | 268 µM
O=C(COc1ccc2cc(C(O)(C(F)(F)F)C(F)(F)F)c(O)cc2c1)NCc1ccc(F)cc1 | > 20 µM | > 20 µM | > 20 µM | > 20 µM | > 20 µM | > 20 µM
CC(C)c1ccc(NC(=O)COc2ccc3cc(C(O)(C(F)(F)F)C(F)(F)F)c(O)cc3c2)cc1 | 6.5 µM | 17.2 µM | 7.8 µM | 8.5 µM | 7.3 µM | 8.8 µM
O=C(COc1ccc2cc(C(O)(C(F)(F)F)C(F)(F)F)c(O)cc2c1)NCCc1ccc(Cl)cc1Cl | 4.3 µM | 12.6 µM | 5.2 µM | 6.7 µM | 5.1 µM | 6.9 µM
O=C(COc1ccc2cc(C(O)(C(F)(F)F)C(F)(F)F)c(O)cc2c1)Nc1cccc2ccccc12 | > 20 µM | > 20 µM | 29.1 µM | > 20 µM | 4.7 µM | > 20 µM
Cc1ccc(O)c(C(O)(C(F)(F)F)C(F)(F)F)c1 | 454 µM | 360 µM | 207 µM | 202 µM | 180 µM | 303 µM
COc1ccc(CNC(=O)COc2ccc3cc(C(O)(C(F)(F)F)C(F)(F)F)c(O)cc3c2)cc1OC | > 20 µM | > 20 µM | > 20 µM | > 20 µM | 18.1 µM | > 20 µM
O=C(COc1ccc2cc(C(O)(C(F)(F)F)C(F)(F)F)c(O)cc2c1)Nc1ccc(-c2ccccc2)cc1 | 2.8 µM | > 20 µM | 3.4 µM | 3.5 µM | 4.8 µM | > 20 µM
Oc1c(C(O)(C(F)(F)F)C(F)(F)F)ccc2ccccc12 | > 500 µM | > 500 µM | > 500 µM | > 500 µM | > 500 µM | > 500 µM
O=C(COc1ccc2cc(C(O)(C(F)(F)F)C(F)(F)F)c(O)cc2c1)NC1c2ccccc2-c2ccccc21 | 5.6 µM | 13.8 µM | 6.6 µM | 6.9 µM | 9.4 µM | 7.5 µM
CCCNC(=O)COc1ccc2cc(C(O)(C(F)(F)F)C(F)(F)F)c(O)cc2c1 | > 20 µM | > 20 µM | > 20 µM | > 20 µM | > 20 µM | > 20 µM
O=C(COc1ccc2cc(C(O)(C(F)(F)F)C(F)(F)F)c(O)cc2c1)Nc1ccc(N2CCOCC2)cc1 | > 20 µM | > 20 µM | > 20 µM | > 20 µM | > 20 µM | > 20 µM
Oc1ccc(-c2ccccc2)cc1C(O)(C(F)(F)F)C(F)(F)F | > 500 µM | > 500 µM | > 500 µM | 392 µM | 351 µM | > 500 µM
O=C(COc1ccc2cc(C(O)(C(F)(F)F)C(F)(F)F)c(O)cc2c1)N(c1ccccc1)c1ccccc1 | 12.4 µM | > 20 µM | 14.9 µM | 19.5 µM | > 20 µM | 20.6 µM
O=C(COc1ccc2cc(C(O)(C(F)(F)F)C(F)(F)F)c(O)cc2c1)NC1CC1 | > 20 µM | > 20 µM | > 20 µM | > 20 µM | > 20 µM | > 20 µM
O=C(COc1ccc2cc(C(O)(C(F)(F)F)C(F)(F)F)c(O)cc2c1)Nc1ccccc1 | > 20 µM | – | > 20 µM | 19 µM | 14.4 µM | > 20 µM
Oc1cc(-c2ccccc2)ccc1C(O)(C(F)(F)F)C(F)(F)F | > 500 µM | > 500 µM | > 500 µM | > 500 µM | > 500 µM | > 500 µM
Oc1cc2ccccc2cc1C(O)(C(F)(F)F)C(F)(F)F | 128 µM | 260 µM | 112 µM | 115 µM | 106 µM | 134 µM
OC(c1ccccc1)(C(F)(F)F)C(F)(F)F | > 500 µM | > 500 µM | > 500 µM | > 500 µM | > 500 µM | > 500 µM
